Experimental data: ChEMBL document CHEMBL1125740, “Heterocyclic quinones. 17. A new in vivo active antineoplastic drug: 6,7-bis(1-aziridinyl)-4-[[3-(N,N-dimethylamino)propyl]amino]-5,8- quinazolinedione” (J Med Chem, 1991)
Several values for one entry are separate records, joined by “and”; a condition that tells them apart may be missing. Equal values may be shown once.

Assays:
[1] = test system: L1210; experiment: Compound was evaluated in vivo for antitumor activity after intraperitoneal administration against L1210(935) for mortality range at an optimal dose of 0.125 mg/kg/injection at 1,4,7,11day schedule.; type: functional, Mus musculus
Procedure, shortened: (§1)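 L1210 leukemia, maintained in DBA/2 mice, was given ip as 10⁵ cells on day 0 to F1 hybrid or strain-of-origin mice over 18 g, in groups of 8. Dosing was ip from day 1, and mortality was checked daily. Median day of death counts dying mice only. %ILS = 100×(treated − control median day of death)/control median. Tumor-free survivors were counted on day 60. Weight change is g/mouse at nadir.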

[2] = test system: L1210; experiment: Compound was evaluated in vivo for antitumor activity after intraperitoneal administration against L1210(935) for tumor free survivors at an optimal dose of 0.125 mg/kg/injection at 1,4,7,11 day schedule.; type: functional, Mus musculus; procedure, shortened: as §1
[3] = test system: P388; experiment: Compound was evaluated in vivo for antitumor activity after intraperitoneal administration against P388/L-PAM(14) for tumor free survivors at an optimal dose of 0.5 mg/kg/injection at one day schedule on day 60; type: functional, Mus musculus
[4] = test system: P388; experiment: Compound was evaluated in vivo for antitumor activity after intraperitoneal administration against P388 (1313) for tumor free survivors at an optimal dose of 1 mg/kg/injection on day 60; type: functional, Mus musculus
[5] = test system: L1210; experiment: Compound was evaluated in vivo for antitumor activity after intraperitoneal administration against L1210(935) for mortality range at an optimal dose of 0.1 mg/kg/injection at 1-4 day schedule.; type: functional, Mus musculus; procedure, shortened: as §1
[6] = test system: P388; experiment: Compound was evaluated in vivo for antitumor activity after intraperitoneal administration against P388 (1313) for total dose at an optimal dose of 0.2 mg/kg/injection; type: functional, Mus musculus
[7] = test system: P388; experiment: Compound was evaluated in vivo for antitumor activity after intraperitoneal administration against P388 (1313) for median day of death at an optimal dose of 0.5 mg/kg/injection; type: functional, Mus musculus
[8] = test system: L1210; experiment: Compound was evaluated in vivo for antitumor activity after intraperitoneal administration against L1210(935) for total dose at an optimal dose of 0.5 mg/kg/injection at 1,4,7,11day schedule.; type: functional, Mus musculus; procedure, shortened: as §1
[9] = test system: B16; experiment: Compound was evaluated in vivo for antitumor activity against B16 melanoma 1 after injecting the compound intravenously for toxicity related death.; type: functional, Mus musculus
[10] = Compound was evaluated in vivo for antitumor activity against colon adenocarcinoma 38 after injecting the compound intravenously for median tumor burden; type: functional, Mus musculus
[11] = Compound was evaluated in vivo for antitumor activity against Lewis Lung cercinoma after injecting the compound intravenously for change in body weight.; type: functional, Mus musculus
Procedure, shortened: (§2)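 Lewis lung carcinoma: 10^6 cells implanted im into C57Bl/6-derived hosts. Drug given iv on days 5, 9 and 13, 10 mice per group. Median tumor burden and weight nadir recorded. Survivors were killed on day 19, and their lungs were fixed in Fekete solution so that macroscopic metastases could be counted.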

[12] = test system: P388; experiment: Compound was evaluated in vivo for antitumor activity after intraperitoneal administration against P388/L-PAM(12) for mortality range at an optimal dose of 0.75 mg/kg/injection; type: functional, Mus musculus
[13] = test system: P388; experiment: Compound was evaluated in vivo for antitumor activity after intraperitoneal administration against P388/L-PAM(14) for total dose at an optimal dose of 1 mg/kg/injection; type: functional, Mus musculus
[14] = test system: P388; experiment: Compound was evaluated in vivo for antitumor activity after intraperitoneal administration against P388/L-PAM(14) for change in body weight at an optimal dose of 0.125 mg/kg/injection at 1,4,7,11 day schedule.; type: functional, Mus musculus
[15] = test system: L1210; experiment: Compound was evaluated in vivo for antitumor activity after intraperitoneal administration against L1210(935) for tumor free survivors at an optimal dose of 1 mg/kg/injection at 1 day schedule.; type: functional, Mus musculus; procedure, shortened: as §1
[16] = test system: P388; experiment: Compound was evaluated in vivo for antitumor activity after intraperitoneal administration against P388 (1313) for total dose at an optimal dose of 1 mg/kg/injection; type: functional, Mus musculus
[17] = test system: P388; experiment: Compound was evaluated in vivo for antitumor activity after intraperitoneal administration against P388 (1313) for total dose at an optimal dose of 0.4 mg/kg/injection; type: functional, Mus musculus
[18] = test system: L1210; experiment: Compound was evaluated in vivo for antitumor activity after intraperitoneal administration against L1210(935) for median day of death at an optimal dose of 0.1 mg/kg/injection at 1-4 day schedule.; type: functional, Mus musculus; procedure, shortened: as §1
[19] = test system: P388; experiment: Compound was evaluated in vivo for antitumor activity after intraperitoneal administration against P388 (1313) for % increase in life span at an optimal dose of 0.4 mg/kg/injection; type: functional; conditions: Mus musculus, P388, ip
[20] = test system: P388; experiment: Compound was evaluated in vivo for antitumor activity after intraperitoneal administration against P388 (1313) for mortality range at an optimal dose of 0.25 mg/kg/injection; type: functional, Mus musculus
[21] = test system: P388; experiment: Compound was evaluated in vivo for antitumor activity after intraperitoneal administration against P388/L-PAM(14) for total dose at an optimal dose of 0.5 mg/kg/injection at 1,4,7,11 day schedule.; type: functional, Mus musculus
[22] = test system: P388; experiment: Compound was evaluated in vivo for antitumor activity after intraperitoneal administration against P388 (1313) for change in body weight at an optimal dose of 0.2 mg/kg/injection; type: functional, Mus musculus
[23] = test system: B16; experiment: Compound was evaluated in vivo for antitumor activity against B16 melanoma 2 after injecting the compound intravenously for toxicity related death.; type: functional, Mus musculus
[24] = test system: P388; experiment: Compound was evaluated in vivo for antitumor activity after intraperitoneal administration against P388/L-PAM(14) for median day of death at an optimal dose of 0.2 mg/kg/injection at 1,2,3,4 day schedule.; type: functional, Mus musculus
[25] = test system: P388; experiment: Compound was evaluated in vivo for antitumor activity after intraperitoneal administration against P388 (1313) for tumor free survivors at an optimal dose of 0.5 mg/kg/injection on day 60; type: functional, Mus musculus
[26] = Compound was evaluated in vivo for antitumor activity against Lewis Lung cercinoma after injecting the compound intravenously for toxicity related death.; type: functional, Mus musculus; procedure, shortened: as §2
[27] = test system: P388; experiment: Compound was evaluated in vivo for antitumor activity after intraperitoneal administration against P388 (1313) for % increase in life span at an optimal dose of 1 mg/kg/injection; type: functional; conditions: Mus musculus, P388, ip
[28] = test system: P388; experiment: Compound was evaluated in vivo for antitumor activity after intraperitoneal administration against P388/L-PAM(14) for total dose at an optimal dose of 0.125 mg/kg/injection at 1,4,7,11 day schedule.; type: functional, Mus musculus
[29] = test system: P388; experiment: Compound was evaluated in vivo for antitumor activity after intraperitoneal administration against P388/L-PAM(14) for tumor free survivors at an optimal dose of 0.2 mg/kg/injection at 1,2,3,4 day schedule.; type: functional, Mus musculus
[30] = test system: P388; experiment: Compound was evaluated in vivo for antitumor activity after intraperitoneal administration against P388/L-PAM(14) for mortality range at an optimal dose of 1 mg/kg/injection; type: functional, Mus musculus
[31] = Compound was evaluated in vivo for antitumor activity against Lewis Lung cercinoma after injecting the compound intravenously for percent T/C (value in parentheses indicates the day of evaluation); type: functional, Mus musculus
[32] = test system: P388; experiment: Compound was evaluated in vivo for antitumor activity after intraperitoneal administration against P388/L-PAM(14) for total dose at an optimal dose of 0.5 mg/kg/injection at one day schedule.; type: functional, Mus musculus
[33] = test system: L1210; experiment: Compound was evaluated in vivo for antitumor activity after intraperitoneal administration against L1210(935) for tumor free survivors at an optimal dose of 0.25 mg/kg/injection at 1,4,7,11 day schedule.; type: functional, Mus musculus; procedure, shortened: as §1
[34] = test system: P388; experiment: Compound was evaluated in vivo for antitumor activity after intraperitoneal administration against P388/L-PAM(14) for tumor free survivors at an optimal dose of 0.1 mg/kg/injection at 1,2,3,4 day schedule.; type: functional, Mus musculus

For CN(C)CCCNc1ncnc2c1C(=O)C(N1CC1)=C(N1CC1)C2=O, the Mortality [1] was 14 days, the Survivors [2] was 0 and the Survivors [3] was 0. The Survivors [4] was 0, the Mortality [5] was 14 days and the Optimal dose [6] was 0.8 mg/kg. For the same molecule, the “Median day of death” value [7] was 25, the Total dose [8] was 2 mg/kg and the Toxicity [9] was 0. The Tumor burden [10] was 416, the “Change in body weight” value [11] was 0.6 g mouse-1 and 1.1 g mouse-1 and the Mortality [12] was 19. The Total dose [13] was 1 mg/kg, the “Change in body weight” value [14] was 0.8 g mouse-1 and the Survivors [15] was 0. The Optimal dose [16] was 1 mg/kg, the Optimal dose [17] was 1.6 mg/kg and the “Median day of death” value [18] was 14. For the same molecule, the ILS at 0.4 mg/kg [19] was 91%, the Mortality [20] was 27 days and the Total dose [21] was 2 mg/kg. For the same molecule, the “Change in body weight” value [22] was 1.3 g mouse-1, the Toxicity [23] was 0 and the “Median day of death” value [24] was 19. It also gave a Survivors [25] of 0, a Toxicity [26] of 0 and an ILS at 1 mg/kg [27] of 70%. The Total dose [28] was 0.5 mg/kg, the Survivors [29] was 0 and the Mortality [30] was 26 days. It also gave a T/C [31] of 81%, a Total dose [32] of 0.5 mg/kg and a Survivors [33] of 0. For the same molecule, the Survivors [34] was 0.
